This is an account of results in ChEMBL document CHEMBL4261539, “18α-Glycyrrhetinic acid monoglucuronide as an anti-inflammatory agent through suppression of the NF-κB and MAPK signaling pathway” (Medchemcomm, 2017).

Calls of active or inactive are those of the source. The calls are words filed in the database; no cut-off is given here.

Data set [1] has as its system Mus musculus. Nature of the data set: Anti-inflammatory activity in C57BL6 mouse model of CCl4-induced hepatic fibrosis assessed as reduction in blue collagen fibers in hepatic tissue at 0.1 mg/kg, ig administered 2 times per week for 4 weeks by masson staining based assay. In kind it is functional, organism-based. The procedure, abridged:
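Male SPF C57BL6 mice (20 ± 2 g), housed at 22 ± 2 °C and 50% humidity with a 12 h light/dark cycle, acclimatized for at least one week. CCl4-induced hepatic fibrosis model, groups compared with untreated control and CCl4 model groups. Liver sections were Masson-stained, and blue collagen fibers were scored by light microscopy.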

Data set [2] deals with Mus musculus. The experiment in a line: Anti-inflammatory activity in C57BL6 mouse model of CCl4-induced hepatic fibrosis assessed as reduction in inflammatory cell infiltration in hepatic tissue at 0.1 mg/kg, ig administered 2 times per week for 4 weeks by H and E staining based assay. In kind it is functional, organism-based. The procedure, abridged: (§1)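 Male SPF C57BL6 mice (20 ± 2 g), acclimatized for at least one week under controlled temperature, humidity and light cycle. Hepatic fibrosis was induced with CCl4, with control and model groups run alongside. Liver tissue was H&E-stained and examined by light microscopy for inflammatory cell infiltration, hepatocyte degeneration and fibrosis.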

Data set [3] has as its system Mus musculus. Nature of the data set: Anti-inflammatory activity in C57BL6 mouse model of CCl4-induced hepatic fibrosis assessed as reduction in hepatic fibrosis at 0.1 mg/kg, ig administered 2 times per week for 4 weeks by H and E staining based assay. In kind it is functional, organism-based. The procedure, abridged: as §1
The subject of data set [4] is RAW264.7. Nature of the data set: Anti-inflammatory activity in mouse RAW264.7 cells assessed as inhibition of LPS-induced NO production at 40 uM preincubated for 2 hrs followed by LPS addition measured after 20 hrs by Griess assay relative to control. Type of data set: functional. The procedure, abridged:
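Macrophages (RAW264.7) are pretreated 2 h with compound at 40 μM, then held with or without LPS (1 μg mL–1) for 20 h. Released NO is measured with Griess reagent. Results are means ± SD (n = 3) from at least three independent experiments.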
For orientation: The Griess reaction detects nitrite, a stable product of nitric oxide.

Data set [5] has as its system RAW264.7. The experiment in a line: Anti-inflammatory activity in mouse RAW264.7 cells assessed as inhibition of LPS-induced IL-6 production at 10 to 40 uM preincubated for 2 hrs followed by LPS addition measured after 20 hrs by ELISA. In kind it is functional, cell-based. The procedure, abridged:
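RAW264.7 cells are pretreated 2 h with compound at 40 or 10 μM, then held with or without LPS (1 μg mL–1) for 20 h. Supernatant IL-6 is quantified by ELISA. Results are means ± SD (n = 3) of at least three independent experiments.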
In general terms: An ELISA detects its analyte on a solid surface through an enzyme-linked reagent.

Data set [6] can be described thus: Cytotoxicity against mouse RAW264.7 cells assessed as cell viability at 40 uM after 24 hrs by MTT assay relative to control. Type of data set: cell-based. As to conditions: read-out: Activity. For orientation: Tetrazolium assays rely on reduction of a dye to a coloured formazan, in cell work by metabolically active cells.
The subject of data set [7] is RAW264.7. Nature of the data set: Inhibition of LPS-induced ERK phosphorylation in mouse RAW264.7 cells after 30 mins by Western blot analysis. Type of data set: cell-based. The procedure, abridged: (§2)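 RAW264.7 cells are exposed to 10–30 μM test article plus LPS (1 μg mL–1) for 30 min. Total and phosphorylated proteins are probed by western blot: NF-κB p65 and IκB, with Bay 11-7082 (20 μM) as reference, and JNK, ERK1/2 and p38 MAPK. Results are means ± SD (n = 3) from at least three independent experiments.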

Data set [8] has as its target Transcription factor p65 (Mus musculus) (UniProt Q04207). Nature of the data set: Inhibition of LPS-induced NF-kB p65 phosphorylation in mouse RAW264.7 cells at 10 to 30 uM after 30 mins by Western blot analysis. Type of data set: cell-based. The procedure, abridged: as §2
Data set [9] has the same target. Nature of the data set: Inhibition of LPS-induced NF-kB p65 nuclear tanslocation in mouse RAW264.7 cells at 20 to 30 uM preincubated for 1 hr followed by LPS addition measured after 3 hrs by DAPI staining based immunofluorescence assay. In kind it is cell-based. The procedure, abridged: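 For p65 nuclear translocation, RAW264.7 cells are pretreated 1 h with test article, then stimulated with LPS (1 μg mL–1) for 3 h before immunofluorescence imaging.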

For data set [10], the system named is RAW264.7. The experiment in a line: Anti-inflammatory activity in mouse RAW264.7 cells assessed as inhibition of LPS-induced COX2 protein expression measured after 20 hrs by Western blot analysis. Type of data set: functional, cell-based. The procedure, abridged: (§3)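 RAW264.7 cells are treated with graded concentrations of test article, then held with or without LPS (1 μg mL–1) for 20 h. iNOS and COX-2 protein are measured. The NF-κB inhibitor Bay 11-7082 (20 μM) serves as reference. Results are means ± SD (n = 3) of at least three independent experiments.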

In data set [11] the test system is Mus musculus. Nature of the data set: Anti-inflammatory activity in C57BL6 mouse model of CCl4-induced hepatic fibrosis assessed as reduction in hepatic fibrosis at 100 to 200 mg/kg, ig administered 2 times per week for 4 weeks by H and E staining based assay. Type of data set: functional, organism-based. The procedure, abridged:
(§4)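 Male SPF C57BL6 mice (20 ± 2 g) are acclimatized at least one week at 22 ± 2 °C, 50% humidity, 12 h light/dark, with free food and water. CCl4 induces hepatic fibrosis. Groups are control, model, colchicine 0.1 mg kg–1, and test article at 100 or 200 mg kg–1. Liver sections are scored by light microscopy after H&E and Masson staining.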

Data set [12] can be described thus: Inhibition of LPS-induced IkBalpha phosphorylation in mouse RAW264.7 cells at 10 to 30 uM after 30 mins by Western blot analysis.
Data set [13] concerns Mus musculus. Nature of the data set: Anti-inflammatory activity in C57BL6 mouse model of CCl4-induced hepatic fibrosis assessed as reduction in inflammatory cell infiltration in hepatic tissue at 100 to 200 mg/kg, ig administered 2 times per week for 4 weeks by H and E staining based assay. In kind it is functional, organism-based. The procedure, abridged:
as §4

Data set [14] concerns RAW264.7. The experiment in a line: Anti-inflammatory activity in mouse RAW264.7 cells assessed as inhibition of LPS-induced iNOS protein expression measured after 20 hrs by Western blot analysis. In kind it is functional, cell-based. The procedure, abridged:
as §3

Data set [15] deals with Mus musculus. The experiment in a line: Anti-inflammatory activity in C57BL6 mouse model of CCl4-induced hepatic fibrosis assessed as reduction in blue collagen fibers in hepatic tissue at 100 to 200 mg/kg, ig administered 2 times per week for 4 weeks by masson staining based assay. Type of data set: functional, organism-based. The procedure, abridged:
as §4

Transcription factor p65 (Mus musculus), sequence (Q04207 whole entry): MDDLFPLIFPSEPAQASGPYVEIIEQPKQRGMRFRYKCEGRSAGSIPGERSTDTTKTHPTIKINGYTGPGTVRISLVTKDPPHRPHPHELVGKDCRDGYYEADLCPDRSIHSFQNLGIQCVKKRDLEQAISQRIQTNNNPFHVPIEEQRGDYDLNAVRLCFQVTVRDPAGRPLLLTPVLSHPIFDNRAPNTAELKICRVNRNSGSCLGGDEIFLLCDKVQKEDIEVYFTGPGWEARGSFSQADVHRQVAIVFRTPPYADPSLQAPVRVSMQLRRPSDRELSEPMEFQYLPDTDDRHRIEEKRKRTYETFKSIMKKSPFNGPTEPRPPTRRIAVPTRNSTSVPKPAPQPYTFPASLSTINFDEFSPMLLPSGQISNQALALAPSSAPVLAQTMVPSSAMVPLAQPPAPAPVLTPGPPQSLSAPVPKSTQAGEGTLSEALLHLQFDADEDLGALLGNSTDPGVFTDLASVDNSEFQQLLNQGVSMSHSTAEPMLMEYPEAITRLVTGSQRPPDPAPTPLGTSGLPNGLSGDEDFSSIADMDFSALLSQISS

Turning to `COc1cc2c(c(OC)c1OC)-c1ccc(OC)c(=O)cc1[C@@H](NC(C)=O)CC2`, the result with Mus musculus [1], in the data set with Mus musculus [2] and with Mus musculus [3] was Active.
For `CC1(C)[C@@H](O[C@H]2O[C@H](C(=O)O)[C@@H](O)[C@H](O)[C@H]2O[C@@H]2O[C@H](C(=O)O)[C@@H](O)[C@H](O)[C@H]2O)CC[C@]2(C)[C@H]3C(=O)C=C4[C@H]5C[C@@](C)(C(=O)O)CC[C@]5(C)CC[C@@]4(C)[C@]3(C)CC[C@@H]12`, the inhibition result with RAW264.7 [4] and in the data set with RAW264.7 [5] was “Active” in each case. For the same compound, the viability at 24 h, 40 µM in data set [6] is over 96%.
Regarding `CC1(C)[C@@H](O[C@H]2O[C@H](C(=O)O)[C@@H](O)[C@H](O)[C@H]2O)CC[C@]2(C)[C@H]3C(=O)C=C4[C@@H]5C[C@@](C)(C(=O)O)CC[C@]5(C)CC[C@@]4(C)[C@]3(C)CC[C@@H]12`, the inhibition entry with RAW264.7 [4] and in the data set with RAW264.7 [5] was “Active” in each case. The viability at 24 h, 40 µM in data set [6] is over 96%.
`CC1(C)[C@@H](O)CC[C@]2(C)[C@H]3C(=O)C=C4[C@@H]5C[C@@](C)(C(=O)O)CC[C@]5(C)CC[C@@]4(C)[C@]3(C)CC[C@@H]12` [ENOXOLONE]: the inhibition result in the data set on RAW264.7 [4] and with RAW264.7 [5] was “Active” in each case. The viability at 24 h, 40 µM in [6] was over 96%.
As for `CC1(C)[C@@H](O[C@H]2O[C@H](C(=O)O)[C@@H](O)[C@H](O)[C@H]2O)CC[C@]2(C)[C@H]3C(=O)C=C4[C@H]5C[C@@](C)(C(=O)O)CC[C@]5(C)CC[C@@]4(C)[C@]3(C)CC[C@@H]12`, the inhibition result with RAW264.7 [7], in the data set on RAW264.7 [10] and in the data set on RAW264.7 [14] was “Dose-dependent effect” in each case. For the same compound, the inhibition entry (in data set [8]; in [9]; in the data set with RAW264.7 [5]; in data set [12]) was “Active” in each case. Further, the inhibition at 40 µM with RAW264.7 [4] is over 70%. The result with Mus musculus [11], in the data set with Mus musculus [13] and in the data set with Mus musculus [15] was Active. Moreover, the viability at 24 h, 40 µM in data set [6] was over 96%.
`CC1(C)[C@@H](O[C@H]2O[C@H](C(=O)O)[C@@H](O)[C@H](O)[C@H]2O[C@@H]2O[C@H](C(=O)O)[C@@H](O)[C@H](O)[C@H]2O)CC[C@]2(C)[C@H]3C(=O)C=C4[C@@H]5C[C@@](C)(C(=O)O)CC[C@]5(C)CC[C@@]4(C)[C@]3(C)CC[C@@H]12` [GLYCYRRHIZIN]: the inhibition entry in the data set with RAW264.7 [4] and in the data set with RAW264.7 [5] was “Active” each time. In data set [6], the viability at 24 h, 40 µM is over 96%.
For `CC1(C)[C@@H](O)CC[C@]2(C)[C@H]3C(=O)C=C4[C@H]5C[C@@](C)(C(=O)O)CC[C@]5(C)CC[C@@]4(C)[C@]3(C)CC[C@@H]12` [18alpha-GLYCYRRHETINIC ACID], the inhibition entry with RAW264.7 [4] and in the data set on RAW264.7 [5] was “Active” throughout. In addition, the viability at 24 h, 40 µM in data set [6] is over 96%.

One may read the inhibition as the percentage by which the read-out fell short of the control.
